Laboratory results reported in ChEMBL document CHEMBL3352378, “Novel carbazole inhibits phospho-STAT3 through induction of protein-tyrosine phosphatase PTPN6” (J Med Chem, 2014).
Calls of active or inactive are those of the source. The rule behind the calls is not given here.

What was measured:
[1] = target: Signal transducer and activator of transcription 3 (Homo sapiens) (UniProt P40763); assay: Inhibition of STAT3C-mediated transcription in human Hs578T cells at 1 uM after 24 hrs by luciferase reporter gene assay; type: cell-based; conditions: Hs-578T
Chain of Signal transducer and activator of transcription 3 (Homo sapiens) (P40763 whole entry): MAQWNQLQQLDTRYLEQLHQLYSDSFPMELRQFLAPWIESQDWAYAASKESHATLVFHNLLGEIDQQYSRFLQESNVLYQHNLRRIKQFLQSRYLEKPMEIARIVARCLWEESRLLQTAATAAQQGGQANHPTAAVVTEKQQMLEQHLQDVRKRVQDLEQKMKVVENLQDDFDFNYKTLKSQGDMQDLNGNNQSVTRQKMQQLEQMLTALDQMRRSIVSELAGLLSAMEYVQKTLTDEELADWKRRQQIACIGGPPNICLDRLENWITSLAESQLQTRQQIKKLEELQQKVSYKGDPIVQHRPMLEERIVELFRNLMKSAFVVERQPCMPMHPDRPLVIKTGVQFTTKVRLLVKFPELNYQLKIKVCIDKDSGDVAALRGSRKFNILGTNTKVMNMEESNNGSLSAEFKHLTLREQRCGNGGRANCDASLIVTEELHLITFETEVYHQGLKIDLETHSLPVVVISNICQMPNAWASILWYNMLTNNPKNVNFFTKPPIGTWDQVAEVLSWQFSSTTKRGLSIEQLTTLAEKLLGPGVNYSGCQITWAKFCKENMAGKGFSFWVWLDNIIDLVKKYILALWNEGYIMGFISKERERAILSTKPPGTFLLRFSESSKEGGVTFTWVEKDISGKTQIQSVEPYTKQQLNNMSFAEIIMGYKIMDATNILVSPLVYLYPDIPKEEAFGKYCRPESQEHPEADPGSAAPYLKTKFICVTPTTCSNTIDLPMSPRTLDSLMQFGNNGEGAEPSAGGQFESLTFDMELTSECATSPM
In short: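 HS578T cells co-transfected with a constitutively active STAT3 (STAT3C) expression vector and the APRE-Luc reporter. Treated at 1 μM for 24 h, with JAK2 inhibitor AZD1480 for comparison. Luciferase measured; mean ± SD of triplicates.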

[2] = target: Signal transducer and activator of transcription 3 (Homo sapiens) (UniProt P40763); assay: Inhibition of STAT3 in human Hs578T cells assessed as reduction of IL-6 induced transactivation incubated for 1 hr prior to IL-6 challenge measured after 2 hrs by luciferase reporter gene assay; type: cell-based; conditions: Hs-578T
In short: (§1)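 Cells transfected with the APRE-Luc STAT3-responsive reporter. Pretreated 1 h with increasing concentrations, then given 5 ng/mL IL-6: 2 h for HS578T, 16 h for MCF7. Luciferase read afterwards; relative activity as mean ± SD of triplicates.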

[3] = target: Signal transducer and activator of transcription 3 (Homo sapiens) (UniProt P40763); assay: Inhibition of STAT3 in human MCF7 cells assessed as reduction of IL-6 induced transactivation incubated for 1 hr prior to IL-6 challenge measured after 16 hrs by luciferase reporter gene assay; type: cell-based; in short: as §1
[4] = target: Signal transducer and activator of transcription 3 (Homo sapiens) (UniProt P40763); assay: Inhibition of STAT3 in human Hs578T cells assessed as reduction of IL-6 induced STAT3 phosphorylation at Y705 incubated for 2 hrs prior to IL-6 challenge measured after 30 mins by Western blotting analysis; type: cell-based; conditions: Hs-578T
In short: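 Cells pretreated with compound for 2 h, then stimulated with IL-6 at 5 ng/mL for 30 min. Lysates immunoblotted for phospho-STAT3 (Y705), with β-actin as loading control.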

[5] = target: Signal transducer and activator of transcription 3 (Homo sapiens) (UniProt P40763); assay: Inhibition of STAT3 in human SUM149PT cells assessed as reduction of IL-6 induced STAT3 phosphorylation at Y705 incubated for 2 hrs prior to IL-6 challenge measured after 30 mins by Western blotting analysis; type: cell-based
SUM1315MO2 = assay: Cytotoxicity against human SUM1315MO2 cells after 72 hrs by MTT assay; type: functional, cell-based
In short: (§2)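 Cells exposed to increasing concentrations for about 72 h, and viability read by MTT. EC50 fitted with CompuSyn. Two independent experiments, each in triplicate, mean ± SEM. Compound stocks 10 mM in DMSO.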

SUM149PT = assay: Cytotoxicity against human SUM149PT cells after 72 hrs by MTT assay; type: functional, cell-based; in short: as §2
MDA-MB-453 = assay: Cytotoxicity against human MDA-MB-453 cells after 72 hrs by MTT assay; type: functional, cell-based; in short: as §2
MDA-MB-231 = assay: Cytotoxicity against human MDA-MB-231 cells after 72 hrs by MTT assay; type: functional, cell-based; in short: as §2
Hs-578T = assay: Cytotoxicity against human Hs578T cells after 72 hrs by MTT assay; type: functional, cell-based; in short: as §2
MDA-MB-436 = assay: Cytotoxicity against human MDA-MB-436 cells after 72 hrs by MTT assay; type: functional, cell-based; in short: as §2
BT-549 = assay: Cytotoxicity against human BT549 cells after 72 hrs by MTT assay; type: functional, cell-based; in short: as §2
MDA-MB-468 = assay: Cytotoxicity against human MDA-MB-468 cells after 72 hrs by MTT assay; type: functional, cell-based; in short: as §2
HCC1937 = assay: Cytotoxicity against human HCC1937 cells after 72 hrs by MTT assay; type: functional, cell-based; in short: as §2
A-431 = assay: Cytotoxicity against human A431 cells after 72 hrs by MTT assay; type: functional; conditions: A-431, 72 h; in short: as §2
A549 = assay: Cytotoxicity against human A549 cells after 72 hrs by MTT assay; type: functional; conditions: A549, 72 h; in short: as §2
[6] = Cytotoxicity against human PC3 cells after 72 hrs by MTT assay; type: functional; conditions: PC-3, 72 h; in short: as §2
[7] = target: Signal transducer and activator of transcription 3 (Homo sapiens) (UniProt P40763); assay: Inhibition of STAT3 in human Hs578T cells assessed as reduction of STAT3 phosphorylation at Y705 after 24 hrs by Western blotting analysis; type: cell-based; conditions: Hs-578T
In short: (§3)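 HS578T and SUM149PT cells given increasing concentrations for 24 h. Lysates immunoblotted with the indicated antibodies, β-actin as loading control.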

[8] = target: Signal transducer and activator of transcription 3 (Homo sapiens) (UniProt P40763); assay: Inhibition of STAT3 in human SUM149PT cells assessed as reduction of STAT3 phosphorylation at Y705 after 24 hrs by Western blotting analysis; type: cell-based; in short: as §3
[9] = target: Signal transducer and activator of transcription 3 (Homo sapiens) (UniProt P40763); assay: Inhibition of STAT3 in human Hs578T cells assessed as reduction of cyclin D1 level at 0.3 to 3 uM after 24 hrs by Western blotting analysis; type: cell-based; conditions: Hs-578T; in short: as §3
[10] = target: Signal transducer and activator of transcription 3 (Homo sapiens) (UniProt P40763); assay: Inhibition of STAT3 in human SUM149PT cells assessed as reduction of cyclin D1 level at 0.3 to 3 uM after 24 hrs by Western blotting analysis; type: cell-based; in short: as §3

inhibition [1]: Active | inhibition [2]: Dose-dependent effect | inhibition [3]: Active | inhibition [4]: Dose-dependent effect | inhibition [5]: Dose-dependent effect | inhibition [7]: Dose-dependent effect | inhibition [8]: Dose-dependent effect | inhibition [9]: Active | inhibition [10]: Active
Compound: Cc1c(OS(=O)(=O)c2cccc3c(N(C)C)cccc23)ccc2c1[nH]c1cc(O)ccc12
Activity (SUM1315MO2): Active | Activity (SUM149PT): Active | Activity (MDA-MB-453): Active | Activity (MDA-MB-231): Active | Activity (Hs-578T): Active | Activity (MDA-MB-436): Active | Activity (BT-549): Active | Activity (MDA-MB-468): Active | Activity (HCC1937): Active | GI50 (A-431): 160 nM | GI50 (A549): 2500 nM | GI50 [6]: 3000 nM
